Assay results taken from PubChem BioAssay.
A number with no mark means an inactive call. Records with an inconclusive call do not appear. Active and inactive are the calls of the source.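 How the source made its calls, unless noted: active means RAM network inhibition above 8.4% in each of two replicates, 3 SD over the compound average; inconclusive means above 8.4% inhibition in only one replicate; inactive means 8.4% inhibition or less in each replicate.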

Columns and labels:
[1] = OD615 S. cerevisiae growth inhibition, permissive medium, pilot counter-assay, permissive growth control for S. cerevisiae lifespan shortening project (AID 705;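 active means growth inhibition above 25% in both replicates, a cutoff set 3 SD above the mean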); details: OD615, 24 h, at 10 µM, stronger effect = higher value
In short: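 Timing: 24 h exposure, 30 °C / Material: Saccharomyces cerevisiae strain carrying genetically modified DeaD replicative-lifespan system / Signal: OD at 615 nm / Compound: 10 µM single dose, 0.25% DMSO / Medium: SC raffinose/galactose permissive medium / Evaluation: reduction in yeast growth (OD615)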

[2] = Restrictive medium S. cerevisiae growth inhibition, OD615, pilot screen of yeast lifespan reduction project, restrictive growth control (AID 706;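 active means growth inhibition above a set limit, 3 SD over mean compound inhibition, in both replicates, cut at about 43% in these data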;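 further: modified DeaD lifespan yeast strain shifted to restrictive glucose medium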); details: OD615, 48 h, at 10 µM, stronger effect = higher value
In short: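 System: Engineered S. cerevisiae DeaD strain | Detection: OD615 | Buffer or medium: CSMM-D glucose medium | Doses: 10 µM compound, 0.25% DMSO | Timing: 4 h pre-growth plus 48 h compound exposure, 30 °C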

[3] = viability gain of MRP-1-high H69AR cells under doxorubicin, pilot screen, MRP-1 activator project, CellTiter-Glo, duplicate (AID 807;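 active means viability increase at or above a cutoff of the median across tested compounds plus 3 SD, cut at about 8.5% in these data, passing the limit was not always enough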;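 further: compound pretreatment 18-22 h then 72 h combined with doxorubicin; 0% = doxorubicin alone and 100% = vehicle without doxorubicin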); details: H69AR viability with doxorubicin, CellTiter-Glo luminescence; at 10 µM; stronger effect = higher value
[4] = growth suppression of beta-catenin knockout HCT116, pilot screen, human colon tumor cells (AID 823;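 active means cell viability at or below a set limit in both duplicate runs, the limit being the all-compound median minus 4 SD, cut at about 23% in these data, passing the limit was not always enough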;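 further: 0% = wells killed by 20 µM Hyamine and 100% = untreated DMSO cell wells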); details: CellTiter-Glo, 60 h, at 10 µM, stronger effect = lower value
[5] = growth suppression of PTEN-deleted HCT116, pilot screen, cell-based, HCT116 clonal line, CellTiter-Glo (AID 824;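 active means viability at or below 27.92% in each of two runs, the all-compound median minus 4 SD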;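 further: 0% = 20 µM Hyamine control and 100% = vehicle cell control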); details: 60 h, at 10 µM, stronger effect = lower value
[6] = inhibitors of the yeast RAM network, pilot screen, dse1pr::URA3 reporter, 5-FOA selection (AID 869;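 active means inhibition over a set limit, the all-compound mean plus 3 SD, in both replicate runs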;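 further: 0% = DMSO wells with no growth and 100% = 10 µM 1-NA-PP1 with full growth; RAM network block rescues cells from 5-FOA so hits raise OD615 growth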); details: S. cerevisiae dse1pr::URA3 5-FOA growth, OD615, 2 d; at 10 µM; stronger effect = higher value; strain carries analog-sensitive mutant Cbk1 kinase
[7] = RAM signaling pathway blockade in yeast – S. cerevisiae, Pdr1DBD-CYC8 efflux-inhibited sensitized strain, primary screen (AID 1298);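 further: 0% = DMSO untreated cells without growth and 100% = 10 µM 1-NA-PP1 full growth; higher means more yeast growth rescued from 5-FOA killing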; details: S. cerevisiae cbk1-as DSE1-URA3 strain, 5-FOA growth OD615, 2 d; at 50 µM; stronger effect = higher value

| SMILES | growth inhibition [1] [%] | growth inhibition [2] [%] | viability increase [3] [%] | viability [4] | viability [5] | inhibition [6] [%] | RAM network inhibition [7] [%] |
| --- | --- | --- | --- | --- | --- | --- | --- |
| Cc1ccc(Cl)cc1N1CCN(C(=O)CCC(=O)O)CC1 | -10.9 | -29.2 | -1.08 | 95.6% | 91.3% | 1.51 | 2.18 |
| Cc1ccc2cc(CCNC(=O)CC(C)C)c(=O)[nH]c2c1 | -7.75 | -0.53 | 0.14 | 105% | 103% | 1.69 | 3.87 |
| CN(CC(=O)NC1CCCCCCC1)S(=O)(=O)c1cccc2cccnc12 | 0.055 | 0.405 | -1.32 | 93.2% | 87.1% | 1.26 | 2.33 |
| CN1CCN(S(=O)(=O)c2ccc3c4c(cccc24)C(=O)N3)CC1 | -11.8 | -4.42 | -2 | 110% | 96.4% | 1.18 | 1.28 |
| Cc1nc2sc(C(c3ccc(Cl)cc3)N3CCN(CCO)CC3)c(O)n2n1 (configuration not stated) | 7.67 | 4.92 | -2.42 | 97% | 90.2% | 1.82 | 1.58 |
| COc1ccc(C)cc1Nc1cc(C)nc2ncnn12 | -7.14 | 0.405 | -4.44 | 95.1% | 88.9% | 1.28 | -1.57 |
| COCCNC(=O)CN(c1cc(C(F)(F)F)ccc1Cl)S(C)(=O)=O | -2.77 | 1.25 | -0.83 | 99.9% | 97.5% | 3.02 | 0.87 |
| COc1ccc(Br)cc1S(=O)(=O)N1CCN=C1C | -0.525 | -18.3 | -1.79 | 91.1% | 83.4% | 0.79 | -0.12 |
| CCn1cc(C(=O)NCCCN2CC(C)CC(C)C2)c(=O)c2cc(S(=O)(=O)N(C)C)ccc21 (configuration not stated) | -10.3 | -19.1 | -2.78 | 96% | 98.7% | 0.88 | -0.73 |
| CCOC(=O)c1c(/N=C/N(C)C)sc(C(=O)OC)c1C | -5.39 | 3.21 | -4.56 | 91.1% | 89.6% | 0.78 | 1.45 |
| CCC(NC(=O)c1ccccc1NC(=O)c1ccco1)C(=O)O (configuration not stated) | -0.94 | -12.6 | -4.34 | 109% | 95.7% | 0.27 | 0.73 |
| O=C(Nc1ccccc1)C1CC(=O)N(C2CCCCC2)C1 (configuration not stated) | -8.56 | 7.07 | 1.42 | 105% | 101% | 1.58 | 3.42 |
| O=C(COC(=O)c1ccc(Br)c(S(=O)(=O)N2CCOCC2)c1)NCC1CCCO1 (configuration not stated) | -1.59 | -5.15 | -2.27 | 100% | 101% | 3.08 | 4.66 |
| C=CCn1c(SCCC#N)nnc1-c1ccncc1 | -5.01 | -18.7 | -3.07 | 100% | 93.4% | 1.88 | -0.94 |
| CCOC(=O)Cn1c(=O)oc2cc(S(=O)(=O)Nc3cc(Cl)ccc3OC)ccc21 | -2.69 | -4.88 | -2.35 | 91.9% | 89% | 0.525 | 4.96 |
| CCOC(=O)c1c(NC(=O)c2ccco2)sc2c1CCCC2 | -15.7 | -15.4 | 1.84 | 97.8% | 101% | 4.13 | 1.41 |
| CC(C)NS(=O)(=O)c1ccc2c(c1)oc(=O)n2C | -2.26 | 2.4 | -0.75 | 106% | 98.7% | -0.14 | 0.91 |
| C=CCNC(=O)C1CCN(S(=O)(=O)c2ccc(Br)cc2)CC1 | -8.89 | -18 | -2.46 | 48.1% | 48.1% | 0.52 | 1.76 |

| SMILES | growth inhibition [1] [%] | growth inhibition [2] [%] | viability increase [3] [%] | viability [4] | viability [5] | inhibition [6] [%] | RAM network inhibition [7] [%] |
| --- | --- | --- | --- | --- | --- | --- | --- |
| COc1ccccc1NC=C1C(=O)OC(C)(C)OC1=O | -17.5 | -7.71 | -2.6 | 91% | 101% | 0.955 | 2.48 |
| CCOc1ccccc1C1C(C(=O)Nc2ccccc2OC)=C(C)Nc2nc(CCCO)nn21 (configuration not stated) | -20.1 | -8.73 | -3.55 | 89.5% | 88% | 1.01 | 4.4 |
| CCOCCCNC(=O)C(c1ccc(Cl)cc1)N1CCN(C(=O)c2ccco2)CC1 (configuration not stated) | -19.4 | -17.1 | -2.12 | 101% | 96.2% | 2.34 | 5.86 |
| COC(=O)C(C(=O)OC)=C(/C=C/N(C)C)N(C)C | -16.7 | -1.41 | -0.39 | 99.2% | 101% | 1.26 | 2.7 |
| CCSc1nnc(Cn2c(=O)sc3ccccc32)n1-c1ccc(OC)cc1 | -4.46 | 30.7 | -1.8 | 92.1% | 86.5% | -0.94 | 9.11 |
| O=C(NCCN1CCCCC1)c1ccc2c(c1)OCCO2 | -9.66 | -10.3 | -1.4 | 102% | 99% | 1.86 | 2.64 |
| CCCCCn1c(SCC(=O)OC)nc2c1c(=O)[nH]c(=O)n2C | -16.6 | -10.6 | -0.86 | 103% | 102% | 1.29 | 0.79 |
| Cc1ccc(-n2ncc3c(=O)[nH]c(SCC(=O)N4CCC(C)CC4)nc32)cc1C | -0.265 | -3.58 | -5.08 | 89% | 85.3% | 1.89 | 2.86 |
| Cc1ccc(C(=O)NCCCCNC(=O)c2ccc(C)o2)o1 | -5.8 | -4.64 | -1.97 | 106% | 96.3% | 3.56 | 4.03 |
| Cc1ccc(Sc2oc(/C=N/n3cnnc3)cc2Br)cc1 | 0.63 | 4.41 | -7 | 6.77% (active) | 6.87% (active) | 1.4 | 3.27 |
| CCCc1ccc(-c2ccc(C(=O)O)cc2)nc1 | 8.77 | 5.22 | -3.24 | 101% | 95.9% | -0.425 | -2.78 |
| O=c1c2ccccc2nnn1CSc1nnc(-c2ccco2)o1 | -8.6 | 2.08 | -4.5 | 83.3% | 86.5% | 0.57 | 0.46 |
| O=C(Cc1n[nH]c(=O)c2ccccc12)NCc1ccccn1 | -3.9 | -19.5 | -0.08 | 103% | 99% | 1.48 | 2.08 |
| O=C(Cn1nc(-c2ccc(Cl)cc2)ccc1=O)NCCN1CCOCC1 | -3.21 | -12.3 | -1.27 | 100% | 100% | 0.355 | 7.69 |
| CCCC(=O)C1=C(O)C(C(=O)OC)C(C)(C)CC1=NC (configuration not stated) | -14.5 | -12.3 | 0.12 | 95.3% | 94.9% | 0.54 | 0.46 |
| Brc1ccc2c(c1)c1nc3ccccc3nc1n2CCN1CCOCC1 | -11 | -0.14 | -5.95 | 56% | 59.4% | 4.42 | 5.58 |
| Cc1nn(-c2ccc(Cl)cc2)c2sc(C(=O)N3CCN(C(=O)c4ccco4)CC3)cc12 | -4.13 | -10.7 | -5.55 | 89.3% | 82.5% | 2 | 2.13 |
| COc1ccc(C2C(C(N)=O)=C(C)Nc3nc(-c4ccccc4Cl)nn32)c(OC)c1 (configuration not stated) | -17.8 | -11.2 | -0.07 | 93.9% | 94.7% | 1.21 | -1.06 |
